Consider one molecule from ChEMBL document CHEMBL4311948, “Exploring the Natural Piericidins as Anti-Renal Cell Carcinoma Agents Targeting Peroxiredoxin 1” (J Med Chem, 2019).

The structures appear in SMILES notation. The source made the active and inactive calls. The calls are words filed in the database; no cut-off is given here.

One may read the IC50 as the concentration at which inhibition is half-maximal. The term Kd denotes the equilibrium constant for the complex coming apart. A high value points to weaker binding.

Data set [1] relates to 786-0. In words: Cytotoxicity against human 786-O cells assessed as reduction in cell viability measured after 72 hrs by CCK8 assay. Format: functional, cell-based. The following applies: 786-0, 72 h. A digest of the protocol: (§1)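 Cells were grown in 10% FBS medium: MEM for ACHN, RPMI1640 for OS-RC-2 and 786-O, DMEM for HK-2. They were seeded at 400–800 cells/well in 384-well plates and treated with a range of compound concentrations or solvent control, with sorafenib as positive control. After 72 h, CCK-8 absorbance was read at 450 nm in triplicate, and IC50 was taken from dose-response curves.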
For orientation: Formazan colour is commonly taken as a measure of viable cells.

Data set [2] deals with HK-2. Put plainly: Cytotoxicity against human HK2 cells assessed as reduction in cell viability measured after 72 hrs by CCK8 assay. Format: cell-based. The conditions noted are these: HK-2, 72 h. The method, boiled down:
as §1

In data set [3] the test system is ACHN. In words: Down regulation of MET mRNA expression in human ACHN cells at 25 to 50 nM measured after 24 hrs by qRT-PCR analysis. In kind it is functional, cell-based. In general terms: In qPCR the cycle at which signal appears reflects the starting amount.
Data set [4] relates to ACHN. Put plainly: Up regulation of PRDX1 mRNA expression in human ACHN cells at 25 to 50 nM measured after 24 hrs by qRT-PCR analysis. Format: functional, cell-based.
In data set [5] the test system is ACHN. In words: Induction of apoptosis in human ACHN cells assessed as early apoptotic cells at 50 nM measured after 24 hrs by Annexin V-FITC/propidium iodide staining based flow cytometry (reference value: 0%). In kind it is functional. In general terms: Flow cytometry measures light scatter and fluorescence of single cells or particles in a stream.
Data set [6] relates to ACHN. In words: Induction of apoptosis in human ACHN cells assessed as necrotic cells at 50 nM measured after 24 hrs by Annexin V-FITC/propidium iodide staining based flow cytometry (reference value: 0%). In kind it is functional.
The test system of data set [7] is ACHN. In words: Induction of apoptosis in human ACHN cells assessed as late apoptotic cells at 50 nM measured after 48 hrs by Annexin V-FITC/propidium iodide staining based flow cytometry (reference value: 0%). Format: functional.
The test system of data set [8] is ACHN. In words: Selectivity ratio of IC50 for cytotoxicity against human ACHN cells harboring shPRDX1 gene to IC50 for Cytotoxicity against human ACHN cells. In kind it is functional.
Data set [9] has as its target T1, Peroxiredoxin-1 (Homo sapiens, UniProt Q06830).
T1 sequence (Q06830 whole entry): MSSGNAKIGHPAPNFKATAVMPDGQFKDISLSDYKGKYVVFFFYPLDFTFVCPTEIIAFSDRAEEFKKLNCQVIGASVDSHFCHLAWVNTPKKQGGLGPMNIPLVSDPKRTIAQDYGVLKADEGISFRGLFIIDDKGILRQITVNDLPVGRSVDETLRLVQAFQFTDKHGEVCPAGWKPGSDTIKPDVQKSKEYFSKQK
Put plainly: Binding affinity to full-length human PRDX1 by surface plasmon resonance analysis. A digest of the protocol:
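Full-length human PRDX1 immobilised on a CM5 chip (Biacore T100). Analyte concentration series diluted in 10 mM Hepes pH 7.4, injected over the protein surface and a protein-free reference surface in a single step.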

In data set [10] the test system is ACHN. In words: Antitumor activity against human ACHN cells xenografted in Balb/c nu/nu mouse assessed as tumor weight at 0.8 mg/kg, ip administered once daily for 21 days measured post-last dose by caliper method (reference value: 0.55 +/- 0.13 g). Format: functional. The method, boiled down: (§2)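 Male athymic Balb/c nu/nu mice, four weeks old, acclimatised 1 week. 10^7 ACHN cells in 0.2 mL PBS injected into the right flank. At about 150 mm3, mice randomised into PBS control or 0.8 mg/kg groups, dosed ip daily for three weeks. Tumours measured by caliper (volume = 0.5 × L × W²) with body weight recorded. Endpoint tumour weight, sections stained by H&E and TUNEL. Tissue lysed for immunoblot.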

Data set [11] is described as follows: Toxicity in Balb/c nu/nu mouse xenografted with human ACHN cells assessed as effect on survival at 0.8 mg/kg, ip administered once daily for 21 days. In kind it is organism-based. The following applies: in vivo, 504 h. A digest of the protocol: as §2
A short description of data set [12]: Toxicity in Balb/c nu/nu mouse xenografted with human ACHN cells assessed as decrease in body weight at 0.8 mg/kg, ip administered once daily for 21 days. In kind it is organism-based. The following applies: in vivo, 504 h. The method, boiled down: as §2
For data set [13], the system named is Mus musculus. Put plainly: Up regulation of PRDX1 mRNA expression in human ACHN cells xenografted Balb/c nu/nu mouse at 0.8 mg/kg, ip administered once daily for 21 days measured post-last dose by qRT-PCR analysis. In kind it is functional, organism-based.
Data set [14] relates to ACHN. In words: Antitumor activity against human ACHN cells xenografted in Balb/c nu/nu mouse assessed as tumor growth inhibition at 0.8 mg/kg, ip administered once daily for 21 days measured post-last dose by TUNEL staining-based assay. Format: functional, organism-based. A digest of the protocol:
as §2

With `C/C=C(\C)[C@H](O)[C@H](C)/C=C(C)/C=C/C/C(C)=C/Cc1nc(OC)c(OC)c(O)c1C` [PIERICIDIN A], the IC50 was 30 µM in data set [1] and above 100 µM in [2]. Besides, the result in data set [3], in data set [4] and in data set [13] was Active. Further, the Activity is 0.9% in data set [5]; 15.9% in data set [6]; 7.4% in data set [7]; 0.28 g in [10]; “Non-Toxic” in [11]; “Non-Toxic” in data set [12]. The “Ratio IC50” value in data set [8] is 4. The molecule also displayed a Kd in data set [9] of 2610 nM. In addition, the TGI result in data set [14] is “Active”.
